Activity calls are given as the source filed them. The rule behind the calls is not given here.
Experiments:
T47D [1] = experiment: Inhibition of PR-A gene expression in human T47D cells at 25 nM by syber green assay in presence of 10 nM estradiol; format: functional, cell-based
T47D [2] = experiment: Inhibition of PR-B gene expression in human T47D cells at 25 nM by syber green assay in presence of 10 nM estradiol; format: functional, cell-based
T47D [3] = experiment: Inhibition of PR-A mRNA gene expression in human T47D cells at 100 nM by syber green assay; format: functional
Summary of the method: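 T47D cells plated at 80,000/well without antibiotics two days before Oligofectamine transfection with agRNA duplex (25 or 100 nM final); medium changed at 24 h, harvest day 5 unless stated otherwise. TRIzol total RNA; PR mRNA by real-time PCR with SYBR Green: 50 °C 2 min, 95 °C 10 min, 40 cycles 95 °C 15 s/60 °C 1 min.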

T47D [4] = experiment: Inhibition of PR-B mRNA gene expression in human T47D cells at 100 nM by syber green assay; format: functional
Summary of the method: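 T47D cells in RPMI-1640 with 10% FBS, NEAA, insulin, 37 °C, 5% CO2. Plated two days before transfection without antibiotics. Oligofectamine-mediated duplex RNA transfection at 100 nM final, medium changed at 24 h, harvest five days post-transfection. Total RNA extracted with TRIzol. hPR mRNA quantified by SYBR Green qPCR: 50 °C 2 min, 95 °C 10 min, then 40 cycles of 95 °C 15 s / 60 °C 1 min.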

T47D [5] = experiment: Inhibition of androgen receptor expression in human T47D cells after 12 days at 100 nM by syber green assay; format: functional, cell-based
Summary of the method: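 AR expression in T47D cells, grown in RPMI-1640 with 10% FBS, NEAA and insulin. Plated antibiotic-free two days before Oligofectamine transfection with 100 nM duplex RNA; medium replaced after 24 h. TRIzol total RNA. SYBR Green real-time PCR: 50 °C 2 min, 95 °C 10 min, 40 cycles of 95 °C 15 s and 60 °C 1 min.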

Structure (SMILES): Cc1cn(CC(=O)N(CCNC(=O)CN(CCNC(=O)CN(CCNC(=O)CN(CCNC(=O)CN(CCNC(=O)CN(CCNC(=O)CN(CCNC(=O)CN(CCNC(=O)CN(CCNC(=O)CN(CCNC(=O)CN(CCNC(=O)CN(CCNC(=O)CN(CCNC(=O)CN(CCNC(=O)CN(CCNC(=O)CN(CCNC(=O)CN(CCNC(=O)CN(CCNC(=O)CN(CCNC(=O)CN(CCNC(=O)CN)C(=O)Cn2cnc3c(=O)[nH]c(N)nc32)C(=O)Cn2cnc3c(=O)[nH]c(N)nc32)C(=O)Cn2cnc3c(=O)[nH]c(N)nc32)C(=O)Cn2cnc3c(=O)[nH]c(N)nc32)C(=O)Cn2ccc(N)nc2=O)C(=O)Cn2cnc3c(=O)[nH]c(N)nc32)C(=O)Cn2ccc(N)nc2=O)C(=O)Cn2ccc(=O)[nH]c2=O)C(=O)Cn2cnc3c(=O)[nH]c(N)nc32)C(=O)Cn2cnc3c(=O)[nH]c(N)nc32)C(=O)Cn2cnc3c(=O)[nH]c(N)nc32)C(=O)Cn2cnc3c(N)ncnc32)C(=O)Cn2cnc3c(=O)[nH]c(N)nc32)C(=O)Cn2cnc3c(=O)[nH]c(N)nc32)C(=O)Cn2ccc(=O)[nH]c2=O)C(=O)Cn2cnc3c(=O)[nH]c(N)nc32)C(=O)Cn2cnc3c(=O)[nH]c(N)nc32)C(=O)Cn2cnc3c(N)ncnc32)C(=O)Cn2cnc3c(=O)[nH]c(N)nc32)CC(=O)NCCN(CC(=O)NCC(=O)O)C(=O)Cn2cc(C)c(=O)[nH]c2=O)c(=O)[nH]c1=O
- inhibition (T47D [1]): Active
- inhibition (T47D [2]): Active
- inhibition at 0.1 µM (T47D [3]): 39%
- inhibition at 0.1 µM (T47D [4]): 39%
- inhibition (T47D [5]): Active

Structure (SMILES): Cc1cn(CC(=O)N(CCNC(=O)CN(CCNC(=O)CN(CCNC(=O)CN(CCNC(=O)CN(CCNC(=O)CN(CCNC(=O)CN(CCNC(=O)CN(CCNC(=O)CN(CCNC(=O)CN(CCNC(=O)CN(CCNC(=O)CN(CCNC(=O)CN(CCNC(=O)CN(CCNC(=O)CN(CCNC(=O)CN(CCNC(=O)CN(CCNC(=O)CN(CCNC(=O)CN(CCNC(=O)CN(CCNC(=O)CN)C(=O)Cn2ccc(=O)[nH]c2=O)C(=O)Cn2ccc(N)nc2=O)C(=O)Cn2ccc(=O)[nH]c2=O)C(=O)Cn2ccc(N)nc2=O)C(=O)Cn2ccc(N)nc2=O)C(=O)Cn2cnc3c(N)ncnc32)C(=O)Cn2ccc(N)nc2=O)C(=O)Cn2ccc(N)nc2=O)C(=O)Cn2ccc(=O)[nH]c2=O)C(=O)Cn2ccc(N)nc2=O)C(=O)Cn2ccc(N)nc2=O)C(=O)Cn2ccc(N)nc2=O)C(=O)Cn2cnc3c(N)ncnc32)C(=O)Cn2cnc3c(=O)[nH]c(N)nc32)C(=O)Cn2ccc(N)nc2=O)C(=O)Cn2cnc3c(=O)[nH]c(N)nc32)C(=O)Cn2ccc(N)nc2=O)C(=O)Cn2ccc(N)nc2=O)C(=O)Cn2ccc(N)nc2=O)CC(=O)NCCN(CC(=O)NCC(=O)O)C(=O)Cn2cc(C)c(=O)[nH]c2=O)c(=O)[nH]c1=O
- inhibition (T47D [1]): Active
- inhibition (T47D [2]): Active
- inhibition at 0.1 µM (T47D [3]): < 20%
- inhibition at 0.1 µM (T47D [4]): < 20%
- inhibition (T47D [5]): Active

Structure (SMILES): Cc1cn(CC(=O)N(CCNC(=O)CN(CCNC(=O)CN(CCNC(=O)CN(CCNC(=O)CN(CCNC(=O)CN(CCNC(=O)CN(CCNC(=O)CN(CCNC(=O)CN(CCNC(=O)CN(CCNC(=O)CN(CCNC(=O)CN(CCNC(=O)CN(CCNC(=O)CN(CCNC(=O)CN(CCNC(=O)CN(CCNC(=O)CN(CCNC(=O)CN(CCNC(=O)CN(CCNC(=O)CN(CCNC(=O)CN)C(=O)Cn2ccc(=O)[nH]c2=O)C(=O)Cn2ccc(N)nc2=O)C(=O)Cn2ccc(N)nc2=O)C(=O)Cn2cnc3c(N)ncnc32)C(=O)Cn2ccc(N)nc2=O)C(=O)Cn2ccc(N)nc2=O)C(=O)Cn2ccc(=O)[nH]c2=O)C(=O)Cn2ccc(N)nc2=O)C(=O)Cn2ccc(N)nc2=O)C(=O)Cn2ccc(N)nc2=O)C(=O)Cn2cnc3c(N)ncnc32)C(=O)Cn2cnc3c(=O)[nH]c(N)nc32)C(=O)Cn2ccc(N)nc2=O)C(=O)Cn2cnc3c(=O)[nH]c(N)nc32)C(=O)Cn2ccc(N)nc2=O)C(=O)Cn2ccc(N)nc2=O)C(=O)Cn2ccc(N)nc2=O)C(=O)Cn2ccc(N)nc2=O)C(=O)Cn2ccc(N)nc2=O)CC(=O)NCCN(CC(=O)NCC(=O)O)C(=O)Cn2cc(C)c(=O)[nH]c2=O)c(=O)[nH]c1=O
- inhibition (T47D [1]): Active
- inhibition (T47D [2]): Active
- inhibition at 0.1 µM (T47D [3]): 34%
- inhibition at 0.1 µM (T47D [4]): 34%
- inhibition (T47D [5]): Active

Reference: ChEMBL document CHEMBL1250442, “Inhibiting gene expression at transcription start sites in chromosomal DNA with antigene RNAs” (Nat Chem Biol, 2005)
